Experimental data reported in ChEMBL document CHEMBL3813699, “Structure-Activity Relationships of a Diverse Class of Halogenated Phenazines That Targets Persistent, Antibiotic-Tolerant Bacterial Biofilms and Mycobacterium tuberculosis” (J Med Chem, 2016).
Converted amounts (≈) assume the structure as drawn.

Key:
[1] = tested on: Staphylococcus aureus; experiment: Antibiofilm activity against methicillin-resistant Staphylococcus aureus BAA-1707 assessed as biofilm eradication incubated for 24 hrs by CBD assay; type: functional; conditions: for MBC: Staphylococcus aureus, BAA-1707, 24 h
Procedure, shortened: (§1)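 Calgary Biofilm Device: pegs inoculated with mid-log culture diluted 1,000-fold in TSB + 0.5% glucose, 24 h 37 °C; washed pegs challenged with 2-fold dilutions 24 h 37 °C; pegs moved to fresh TSBG 24 h; MBEC = lowest concentration leaving no turbidity; 2–6 independent experiments.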

[2] = tested on: Staphylococcus epidermidis; experiment: Antibacterial activity against methicillin-resistant Staphylococcus epidermidis ATCC 35984 assessed as biofilm eradication incubated for 24 hrs by CBD assay; type: functional; conditions: for MBC: Staphylococcus epidermidis, ATCC 35984, 24 h; procedure, shortened: as §1
[3] = tested on: Staphylococcus aureus; experiment: Antibacterial activity against methicillin-resistant Staphylococcus aureus clinical isolate 2 incubated for 16 to 18 hrs by broth microdilution method; type: functional
[4] = tested on: Staphylococcus epidermidis; experiment: Antibacterial activity against Staphylococcus epidermidis ATCC 12228 incubated for 16 to 18 hrs by broth microdilution method; type: functional
[5] = tested on: Staphylococcus aureus; experiment: Antibacterial activity against methicillin-resistant Staphylococcus aureus BAA-44 incubated for 16 to 18 hrs by broth microdilution method; type: functional
[6] = tested on: Staphylococcus aureus; experiment: Antibacterial activity against methicillin-resistant Staphylococcus aureus BAA-1707 incubated for 16 to 18 hrs by broth microdilution method; type: functional
[7] = tested on: Enterococcus faecium; experiment: Antibacterial activity against vancomycin-resistant Enterococcus faecium ATCC 700221 incubated for 16 to 18 hrs by broth microdilution method; type: functional
[8] = tested on: Mycobacterium tuberculosis; experiment: Antibacterial activity against Mycobacterium tuberculosis H37Ra ATCC 25177 after 7 days by two-fold serial dilution method; type: functional; conditions: H37Ra ATCC 25177, 168 h
[9] = tested on: HeLa; experiment: Cytotoxicity against human HeLa cells after 24 hrs by LDH release assay; type: cell-based
Procedure, shortened: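 HeLa in DMEM + 10% FBS, 37 °C 5% CO2, at 70–80% confluence treated with 25, 50, 100 µM for 24 h; DMSO vehicle; Triton X-100 2% v/v max-LDH control, medium-only negative; supernatant with LDH reaction mix 30 min room temperature, stopped, absorbance 490 nm.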

[10] = tested on: Enterococcus faecium; experiment: Antibiofilm activity against […]-resistant Enterococcus faecium ATCC 700221 assessed as biofilm eradication incubated for 24 hrs by CBD assay; type: functional; conditions: for MBC: Enterococcus faecium, ATCC 700221, 24 h; procedure, shortened: as §1
[11] = Induction of hemolysis in human RBC at 200 uM incubated for 1 hr; type: cell-based, Erythrocyte; conditions: red blood cells, read-out: Activity
Procedure, shortened: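 Human RBCs (EDTA), washed three times in Tris-buffered saline pH 7.2; 2% hRBC with compound at final 200 µM, 1 h 37 °C; supernatant OD405; % hemolysis relative to DMSO (0%) and Triton X (100%).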

[12] = tested on: Staphylococcus aureus; experiment: Antibiofilm activity against methicillin-resistant Staphylococcus aureus isolate 2 assessed as biofilm eradication incubated for 24 hrs by CBD assay; type: functional; conditions: for MBC: Staphylococcus aureus, isolate 2, 24 h; procedure, shortened: as §1
[13] = tested on: Staphylococcus epidermidis; experiment: Antibacterial activity against methicillin-resistant Staphylococcus epidermidis ATCC 35984 incubated for 16 to 18 hrs by broth microdilution method; type: functional
[14] = tested on: Staphylococcus aureus; experiment: Antibacterial activity against methicillin-resistant Staphylococcus aureus clinical isolate 2 incubated for 16 hrs by broth microdilution method; type: functional; conditions: isolate 2, 16 h

Compound: Oc1c(Br)cc(Br)c2nc3cc(Br)c(Br)cc3nc12
- MBEC [1]: 50 µM
- MBC [1]: 6.25 µM (≈ 3.2 µg/mL)
- MBEC [2]: 6.25 µM
- MBC [2]: 1.56 µM (≈ 0.798 µg/mL)
- MIC [3]: 6.25 µM (≈ 3.2 µg/mL)
- MIC [4]: 0.08 µM (≈ 0.0409 µg/mL)
- MIC [5]: 25 µM (≈ 12.8 µg/mL)
- MIC [6]: 12.5 µM (≈ 6.4 µg/mL)
- MIC [7]: 0.39 µM (≈ 0.2 µg/mL)
- MIC [8]: > 50 µM
- IC50 [9]: > 100 µM
- MBEC [10]: 0.39 µM
- MBC [10]: 0.39 µM (≈ 0.2 µg/mL)
- hemolysis at 1 h, 200 µM [11]: ≤ 1%

Compound: CN[C@@H]1[C@H](O[C@H]2[C@H](O[C@H]3[C@H](O)[C@@H](O)[C@H](N=C(N)N)[C@@H](O)[C@@H]3N=C(N)N)O[C@@H](C)[C@]2(O)C=O)O[C@@H](CO)[C@H](O)[C@H]1O [STREPTOMYCIN]
- MIC [8]: 1.32 µM (≈ 0.768 µg/mL)

Compound: CCCCc1cc(Br)c(O)c2nc3ccccc3nc12
- MBEC [12]: 188 µM
- MBC [12]: 46.9 µM (≈ 15.5 µg/mL)
- MBEC [1]: 62.5 µM
- MBC [1]: 46.9 µM (≈ 15.5 µg/mL)
- MBEC [2]: 23.5 µM
- MBC [2]: 11.7 µM (≈ 3.88 µg/mL)
- MIC [3]: 3.13 µM (≈ 1.04 µg/mL)
- MIC [7]: 0.78 µM (≈ 0.258 µg/mL)
- MBEC [10]: 2 µM
- MBC [10]: 2 µM (≈ 0.662 µg/mL)
- hemolysis at 1 h, 200 µM [11]: 11.5%

Compound: Oc1c(Br)cc(Cl)c2nc3ccccc3nc12
- MBEC [12]: 375 µM
- MBC [12]: 46.9 µM (≈ 14.5 µg/mL)
- MBEC [2]: 46.9 µM
- MBC [2]: 11.7 µM (≈ 3.62 µg/mL)
- MIC [3]: 1.56 µM (≈ 0.483 µg/mL)
- MIC [5]: 1.56 µM (≈ 0.483 µg/mL)
- MIC [13]: 1.56 µM (≈ 0.483 µg/mL)
- MIC [7]: 6.25 µM (≈ 1.93 µg/mL)
- IC50 [9]: > 100 µM
- MBEC [10]: 3.9 µM
- MBC [10]: 7.8 µM (≈ 2.41 µg/mL)
- hemolysis at 1 h, 200 µM [11]: ≤ 1%

Compound: Oc1c(I)cc(Br)c2nc3ccccc3nc12
- MBEC [12]: 250 µM
- MBC [12]: 46.9 µM (≈ 18.8 µg/mL)
- MIC [7]: 6.25 µM (≈ 2.51 µg/mL)

Compound: Cc1nc2c(I)cc(I)c(O)c2nc1C
- MBC [12]: 93.8 µM (≈ 40 µg/mL)
- MBEC [2]: 125 µM
- MBC [2]: 23.5 µM (≈ 10 µg/mL)
- MIC [4]: 2.35 µM (≈ 1 µg/mL)
- MIC [7]: 6.25 µM (≈ 2.66 µg/mL)
- MIC [8]: > 50 µM
- IC50 [9]: > 100 µM
- hemolysis at 1 h, 200 µM [11]: 1.2%
- MIC [14]: 1.17 µM (≈ 0.498 µg/mL)

Compound: Oc1cccc2nc3cc(Cl)c(Cl)cc3nc12
- MIC [3]: > 100 µM
- MIC [4]: > 100 µM
- MIC [13]: > 100 µM
- MIC [7]: > 100 µM

Compound: Oc1c(I)cc(Cl)c2nc3ccccc3nc12
- MBEC [12]: 250 µM
- MBC [12]: 93.8 µM (≈ 33.4 µg/mL)
- MBEC [2]: 250 µM
- MBC [2]: 125 µM (≈ 44.6 µg/mL)
- MIC [3]: 25 µM (≈ 8.91 µg/mL)
- MIC [4]: 25 µM (≈ 8.91 µg/mL)
- MIC [5]: 12.5 µM (≈ 4.46 µg/mL)
- MIC [6]: 3.13 µM (≈ 1.12 µg/mL)
- MIC [13]: 25 µM (≈ 8.91 µg/mL)
- MIC [7]: 6.25 µM (≈ 2.23 µg/mL)
- hemolysis at 1 h, 200 µM [11]: ≤ 1%

Compound: NC(=O)c1cnccn1 [PYRAZINAMIDE]
- MBEC [12]: >2000 µM
- MBC [12]: > 2000 µM

Compound: Oc1c(Cl)cc(Cl)c2nc3ccccc3nc12
- MBEC [12]: >1000 µM
- MBC [12]: 62.5 µM (≈ 16.6 µg/mL)
- MIC [3]: 3.13 µM (≈ 0.83 µg/mL)
- MIC [4]: 3.13 µM (≈ 0.83 µg/mL)
- MIC [5]: 3.13 µM (≈ 0.83 µg/mL)
- MIC [6]: 3.13 µM (≈ 0.83 µg/mL)
- MIC [13]: 3.13 µM (≈ 0.83 µg/mL)
- MIC [7]: 12.5 µM (≈ 3.31 µg/mL)
- hemolysis at 1 h, 200 µM [11]: ≤ 1%

Compound: CN[C@@H](CC(C)C)C(=O)N[C@H]1C(=O)N[C@@H](CC(N)=O)C(=O)N[C@H]2C(=O)N[C@H]3C(=O)N[C@H](C(=O)N[C@@H](C(=O)O)c4cc(O)cc(O)c4-c4cc3ccc4O)[C@H](O)c3ccc(c(Cl)c3)Oc3cc2cc(c3O[C@H]2O[C@@H](CO)[C@H](O)[C@@H](O)[C@@H]2O[C@@H]2C[C@@](C)(N)[C@@H](O)[C@@H](C)O2)Oc2ccc(cc2Cl)[C@H]1O
- MBEC [12]: >2000 µM
- MBC [12]: 3 µM (≈ 4.35 µg/mL)
- MBEC [1]: >2000 µM
- MBC [1]: 3.9 µM (≈ 5.65 µg/mL)
- MBEC [2]: >2000 µM
- MBC [2]: 3 µM (≈ 4.35 µg/mL)
- MIC [4]: 1.17 µM (≈ 1.7 µg/mL)
- MIC [7]: > 100 µM
- MBEC [10]: 150 µM
- MBC [10]: > 200 µM
- hemolysis at 1 h, 200 µM [11]: ≤ 1%

Compound: O=C(O)CN(CCN(CC(=O)O)CC(=O)O)CC(=O)O [EDETIC ACID]
- MBEC [12]: >2000 µM
- MBC [12]: 2000 µM (≈ 584 µg/mL)
- MBEC [2]: >2000 µM
- MBC [2]: 1000 µM (≈ 292 µg/mL)
- hemolysis at 1 h, 200 µM [11]: 3%

Compound: Oc1c(Br)cc(Br)c2nccnc12
- MBEC [12]: >2000 µM
- MBC [12]: 1500 µM (≈ 456 µg/mL)
- MIC [3]: 25 µM (≈ 7.6 µg/mL)
- MIC [4]: 18.8 µM (≈ 5.71 µg/mL)
- MIC [5]: 12.5 µM (≈ 3.8 µg/mL)
- MIC [6]: 6.25 µM (≈ 1.9 µg/mL)
- MIC [13]: 18.8 µM (≈ 5.71 µg/mL)
- MIC [7]: 100 µM (≈ 30.4 µg/mL)
- IC50 [9]: > 100 µM
- hemolysis at 1 h, 200 µM [11]: 1.8%
